Measured values published in ChEMBL document CHEMBL1156597, “Structure-activity relationship of kahalalide F synthetic analogues” (J Med Chem, 2008).

Legend:
[1] = tested on: DU-145; assay: Cytotoxicity against human DU145 cells after 48 hrs by SRB assay; assay type: functional, cell-based; details: Homo sapiens, DU-145, 48 h; for CC50: read-out: LC50 (the source's name)
Summary of the method: (§1)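 Cells grown in RPMI 1640 with 10% FBS and penicillin/streptomycin at 37 °C and 5% CO₂, trypsinized, then seeded at 5 × 10³/well. After 18 h drug-free attachment, samples in DMSO/EtOH/PBS (0.5:0.5:99) were added for 48 h continuous exposure. Cells were fixed with cold TCA (1 h, 4 °C) and stained with SRB (10 min). Tris-solubilized stain read at 490 nm. Triplicate wells, mean ± SD; GI₅₀ derived.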

[2] = tested on: LNCaP; assay: Cytotoxicity against human LNcaP cells after 48 hrs by SRB assay; assay type: functional; details: for CC50: read-out: LC50 (the source's name); summary of the method: as §1
[3] = Cytotoxicity against human IGROV cells after 48 hrs by SRB assay; assay type: functional; details: for CC50: read-out: LC50 (the source's name); summary of the method: as §1
[4] = Cytotoxicity against human IGROV-ET cells after 48 hrs by SRB assay; assay type: functional; details: for CC50: read-out: LC50 (the source's name); summary of the method: as §1
[5] = tested on: SK-BR-3; assay: Cytotoxicity against human SKBR3 cells after 48 hrs by SRB assay; assay type: functional; details: SK-BR-3, 48 h; for GI50: read-out: GI50; for CC50: read-out: LC50 (the source's name); summary of the method: as §1
[6] = tested on: SK-MEL-28; assay: Cytotoxicity against human SK-MEL-28 cells after 48 hrs by SRB assay; assay type: functional, cell-based; details: Homo sapiens, SK-MEL-28, 48 h; for GI50: read-out: GI50; for CC50: read-out: LC50 (the source's name); summary of the method: as §1
[7] = tested on: A549; assay: Cytotoxicity against human A549 cells after 48 hrs by SRB assay; assay type: functional, cell-based; details: Homo sapiens, A549, 48 h; summary of the method: as §1
[8] = tested on: K562; assay: Cytotoxicity against human K562 cells after 48 hrs by SRB assay; assay type: functional; details: K562, 48 h; for CC50: read-out: LC50 (the source's name); summary of the method: as §1
[9] = tested on: PANC-1; assay: Cytotoxicity against human PANC1 cells after 48 hrs by SRB assay; assay type: functional; details: PANC-1, 48 h; for CC50: read-out: LC50 (the source's name); summary of the method: as §1
[10] = tested on: HT-29; assay: Cytotoxicity against human HT29 cells after 48 hrs by SRB assay; assay type: functional, cell-based; details: Homo sapiens, HT-29, 48 h; for CC50: read-out: LC50 (the source's name); summary of the method: as §1
[11] = tested on: LoVo; assay: Cytotoxicity against human LoVo cells after 48 hrs by SRB assay; assay type: functional; details: for CC50: read-out: LC50 (the source's name)
[12] = tested on: LoVo; assay: Cytotoxicity against human doxorubicin resistant LoVo cells after 48 hrs by SRB assay; assay type: functional; details: for CC50: read-out: LC50 (the source's name); summary of the method: as §1
[13] = tested on: HeLa; assay: Cytotoxicity against human HeLa cells after 48 hrs by SRB assay; assay type: functional; details: for CC50: read-out: LC50 (the source's name); summary of the method: as §1
[14] = Cytotoxicity against human HeLa-APL cells after 48 hrs by SRB assay; assay type: functional; summary of the method: as §1

C/C=C1\NC(=O)[C@H](CCC2CCCCC2)NC(=O)[C@@H](C(C)C)NC(=O)[C@@H]([C@@H](C)CC)NC(=O)[C@H](NC(=O)[C@H](NC(=O)[C@H](CCCN)NC(=O)[C@H]2CCCN2C(=O)[C@H](NC(=O)[C@@H](NC(=O)[C@@H](NC(=O)[C@H](NC(=O)CCCC(C)C)C(C)C)[C@@H](C)O)C(C)C)C(C)C)[C@@H](C)CC)[C@@H](C)OC(=O)[C@H](C(C)C)NC1=O
GI50 [1]: 472 nM | GI50 ([1]; read-out: GI50): 464 nM | CC50 [1]: 553 nM | GI50 [2]: 384 nM | TGI [2]: 625 nM | CC50 [2]: 661 nM | GI50 [3]: 372 nM | GI50 ([3]; read-out: GI50): 276 nM | CC50 [3]: 378 nM | GI50 [4]: 312 nM | GI50 ([4]; read-out: GI50): 232 nM | CC50 [4]: 350 nM | TGI [5]: 205 nM | GI50 [5]: 165 nM | CC50 [5]: 256 nM | TGI [6]: 1000 nM | GI50 [6]: 1020 nM | CC50 [6]: 983 nM | GI50 [7]: 857 nM | LC50 [7]: 959 nM | GI50 ([7]; read-out: GI50): 756 nM | GI50 [8]: 1420 nM | TGI [8]: 1410 nM | CC50 [8]: 1390 nM | GI50 [9]: 1120 nM | TGI [9]: 1290 nM | CC50 [9]: 1490 nM | GI50 [10]: 294 nM | TGI [10]: 352 nM | CC50 [10]: 359 nM | GI50 [11]: 266 nM | TGI [11]: 282 nM | CC50 [11]: 298 nM | GI50 [12]: 224 nM | TGI [12]: 258 nM | CC50 [12]: 296 nM | GI50 [13]: 304 nM | TGI [13]: 313 nM | CC50 [13]: 500 nM | GI50 [14]: 319 nM | LC50 (concentration giving 50% net cell kill) [14]: 617 nM | TGI [14]: 499 nM

C/C=C1\NC(=O)[C@H](Cc2ccccc2)NC(=O)[C@@H](C(C)C)NC(=O)[C@@H]([C@H](C)CC)NC(=O)[C@H](NC(=O)[C@H](NC(=O)[C@H](CCCNC(=O)C(F)(F)F)NC(=O)[C@H]2CCCN2C(=O)[C@H](NC(=O)[C@@H](NC(=O)[C@@H](NC(=O)[C@H](NC(=O)CC[C@@H](C)CC)C(C)C)[C@@H](C)OC(=O)C(F)(F)F)C(C)C)C(C)C)[C@H](C)CC)[C@H](C)OC(=O)[C@H](C(C)C)NC1=O
TGI [1]: 1170 nM | GI50 ([1]; read-out: GI50): 1460 nM | CC50 [1]: 931 nM | GI50 [2]: 1140 nM | TGI [2]: 1720 nM | CC50 [2]: 1330 nM | GI50 [3]: 397 nM | GI50 ([3]; read-out: GI50): 373 nM | CC50 [3]: 281 nM | GI50 [4]: 911 nM | GI50 ([4]; read-out: GI50): 770 nM | CC50 [4]: 2480 nM | TGI [5]: 322 nM | GI50 [5]: 331 nM | CC50 [5]: 313 nM | CC50 [6]: 1140 nM | LC50 [7]: 1180 nM | TGI [7]: 1200 nM | GI50 ([7]; read-out: GI50): 1230 nM | CC50 [8]: 1710 nM | CC50 [9]: 1570 nM | GI50 [10]: 329 nM | TGI [10]: 355 nM | CC50 [10]: 381 nM | GI50 [11]: 276 nM | TGI [11]: 284 nM | CC50 [11]: 294 nM | GI50 [12]: 363 nM | TGI [12]: 396 nM | CC50 [12]: 1130 nM | GI50 [13]: 656 nM | TGI [13]: 597 nM | CC50 [13]: 543 nM | GI50 [14]: 849 nM | LC50 (concentration giving 50% net cell kill) [14]: 679 nM | TGI [14]: 778 nM

C/C=C1\NC(=O)[C@H](Cc2ccccc2)NC(=O)[C@@H](C(C)C)NC(=O)[C@@H]([C@H](C)CC)NC(=O)[C@H](NC(=O)[C@H](NC(=O)[C@H](CCCN)NC(=O)[C@H]2CCCN2C(=O)[C@H](NC(=O)[C@@H](NC(=O)[C@@H](NC(=O)[C@H](NC(=O)c2ccccc2)C(C)C)[C@@H](C)O)C(C)C)C(C)C)[C@H](C)CC)[C@H](C)OC(=O)[C@H](C(C)C)NC1=O
TGI [1]: 1120 nM | GI50 ([1]; read-out: GI50): 1210 nM | CC50 [1]: 1040 nM | GI50 [2]: 1190 nM | TGI [2]: 1370 nM | CC50 [2]: 1540 nM | GI50 [3]: 565 nM | GI50 ([3]; read-out: GI50): 997 nM | CC50 [3]: 3910 nM | GI50 [4]: 521 nM | GI50 ([4]; read-out: GI50): 627 nM | CC50 [4]: 436 nM | TGI [5]: 1360 nM | GI50 [5]: 874 nM | CC50 [5]: 1390 nM | TGI [6]: 1010 nM | GI50 [6]: 1120 nM | CC50 [6]: 901 nM | LC50 [7]: 1120 nM | TGI [7]: 1220 nM | GI50 ([7]; read-out: GI50): 1320 nM | GI50 [8]: 431 nM | TGI [8]: 1510 nM | CC50 [8]: 2450 nM | GI50 [9]: 5380 nM | TGI [9]: 4940 nM | CC50 [9]: 2540 nM | CC50 [10]: 508 nM | GI50 [11]: 353 nM | TGI [11]: 423 nM | CC50 [11]: 573 nM | GI50 [13]: 1210 nM | TGI [13]: 945 nM | CC50 [13]: 732 nM | GI50 [14]: 1040 nM | LC50 (concentration giving 50% net cell kill) [14]: 834 nM | TGI [14]: 934 nM
